The values below come from ChEMBL document CHEMBL2321805, “N-methyldihydroquinazolinone derivatives of Retro-2 with enhanced efficacy against Shiga toxin” (J Med Chem, 2013).

SMILES strings stand for the structures. pEC50: −log10 of the molar value. Calls of active or inactive are those of the source. The calls are words filed in the database; no cut-off is given here.

Assay [1] has as its system HeLa. Kind of assay: Cytoprotective activity against shiga toxin-induced cytotoxicity in human HeLa cells at 30 uM incubated for 4 hrs prior to shiga toxin addition measured after 20 hrs by liquid scintillation counting analysis relative to Retro-2. In kind it is functional.
Assay [2] has as its system HeLa. The experiment in a line: Cytoprotective activity against shiga toxin-induced cytotoxicity in human HeLa cells at 30 uM incubated for 4 hrs prior to shiga toxin addition measured after 20 hrs by liquid scintillation counting analysis. In kind it is functional, cell-based.
The test system of assay [3] is HeLa. The experiment in a line: Inhibition of shiga toxin retrograde transport in human HeLa cells after 20 mins by sulfation assay relative to control. In kind it is functional.
In assay [4] the test system is HeLa. Kind of assay: Inhibition of shiga toxin retrograde transport in human HeLa cells assessed as relocalization of syntaxin 5 at 20 uM after 30 mins by immunofluorescence staining. In kind it is functional, cell-based. In outline:
(§1)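 HeLa cells were treated for 30 min with 20 μM compound or DMSO carrier, then fixed. They were immunolabeled for syntaxin 5 and the Golgi marker giantin and imaged by confocal microscopy with a 60× oil objective (NA 1.4). Maximum projections of 6–8 Z slices at 250 nm spacing are shown.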

Assay [5] has as its system HeLa. Kind of assay: Inhibition of shiga toxin retrograde transport in human HeLa cells assessed as change in golgi apparatus morphology at 20 uM after 30 mins by immunofluorescence staining. In kind it is functional, cell-based. In outline:
as §1

For `Cc1ccc(C2N(C)c3ccccc3C(=O)N2c2ccccc2)s1` (racemic), the Activity in assay [1] turned out to be 275%. In assay [2], the pEC50 is 4.99. In assay [3], the “inhibition (INH)” value amounted to 38.7%.

`Cc1ccc(C2N(C)c3ccccc3C(=O)N2c2ccccc2S(=O)(=O)c2ccccc2)s1` (racemic) yielded an Activity in assay [1] of 145%. Moreover, in assay [2], the pEC50 was 5.10.

For the compound `CCc1ccc(C2N(C)c3ccccc3C(=O)N2c2ccccc2)s1` (racemic), the Activity in assay [1] amounted to 323%. Also, the pEC50 in assay [2] is 5.38. In addition, the “inhibition (INH)” value in assay [3] was found to be 0%.

Take `Cc1ccc(C2Nc3ccccc3C(=O)N2c2ccccc2)s1` (racemic): the inhibition entry in assay [4] is “Active”. In addition, the Activity in assay [1] came out at 100%. In addition, the pEC50 in assay [2] was 4.56. The “inhibition (INH)” value in assay [3] stood at 36.9%.

Compound `CSc1ccc(C2Nc3ccccc3C(=O)N2c2ccccc2)s1` (racemic) showed an Activity in assay [1] of 249%. In assay [2], this compound showed a pEC50 of 5.11.

With `O=C1c2ccccc2NC(c2ccc(-c3ccccc3)s2)N1c1ccccc1` (racemic), the Activity in assay [1] is listed as 287%. This compound gave a pEC50 in assay [2] of 5.43.

Consider `O=C1c2ccccc2NC(c2ccc(-c3cccs3)s2)N1c1ccccc1` (racemic), for which the Activity in assay [1] is on record as 111.6%. The compound further gave a pEC50 in assay [2] of 5.29.

With `O=C1c2ccccc2NC(c2ccc(-c3ccco3)s2)N1c1ccccc1` (racemic), the Activity in assay [1] is recorded as 438%. The compound further gave a pEC50 in assay [2] of 5.40.

Take `Cc1nc(-c2ccc(C3Nc4ccccc4C(=O)N3c3ccccc3)s2)cs1` (racemic): the Activity in assay [1] was determined as 271%. Further, the pEC50 in assay [2] was 5.85. Moreover, the “inhibition (INH)” value in assay [3] is given as 0%.

The compound `CSc1ccc(C2N(C)c3ccccc3C(=O)N2c2ccccc2)s1` (racemic) registered an Activity in assay [1] of 265.9%. In assay [2], this compound gave a pEC50 of 5.32.

In assay [1], `CN1c2ccccc2C(=O)N(c2ccccc2)C1c1ccc(Br)s1` (racemic) yielded an Activity of 118%. The pEC50 in assay [2] is 5.47.

Consider `CN1c2ccccc2C(=O)N(c2ccccc2)C1c1ccc(-c2ccccc2)s1` (racemic), for which the Activity in assay [1] came to 309%. This compound also showed a pEC50 in assay [2] of 5.68.

Compound `CN1c2ccccc2C(=O)N(c2ccccc2)C1c1ccc(-c2ccco2)s1` (racemic) had an Activity in assay [1] of 140.4%. This compound showed a pEC50 in assay [2] of 5.82.

`Cc1nc(-c2ccc(C3N(C)c4ccccc4C(=O)N3c3ccccc3)s2)cs1` (racemic): the inhibition entry in assay [4] and in assay [5] was “Active” throughout. The same compound displayed an Activity in assay [1] of 301%. Further, the negative-log EC50 (pEC50) in assay [2] is 6.52. Further, the “inhibition (INH)” value in assay [3] was found to be 0%.

In assay [1], `Cc1ccc(C2N(C)c3ccccc3C(=O)N2c2ccccc2I)s1` (racemic) registered an Activity of 254%. For the same compound, the pEC50 in assay [2] was 5.27.

With `COc1ccccc1N1C(=O)c2ccccc2N(C)C1c1ccc(C)s1` (racemic), the Activity in assay [1] worked out at 264.4%. The compound also had a negative-log EC50 (pEC50) in assay [2] of 5.27.

Take `CSc1ccccc1N1C(=O)c2ccccc2N(C)C1c1ccc(C)s1` (racemic): in assay [1], the Activity is on record as 150.6%. The compound further had a pEC50 in assay [2] of 5.42.

For the compound `Cc1ccc(C2N(C)c3ccccc3C(=O)N2c2ccccc2F)s1` (racemic), in assay [1], the Activity was 208.6%. Further, the pEC50 in assay [2] is 5.26.

In assay [1], `CCc1ccc(C2Nc3ccccc3C(=O)N2c2ccccc2)s1` (racemic) showed an Activity of 166%. In assay [2], this compound gave a pEC50 of 5.06. The “inhibition (INH)” value in assay [3] was determined as 13.5%.
